Data taken from ChEMBL document CHEMBL4342481, “Spiro-oxindole Piperidines and 3-(Azetidin-3-yl)-1H-benzimidazol-2-ones as mGlu2 Receptor PAMs” (ACS Med Chem Lett, 2020).

Columns and labels:
[1] = Positive allosteric modulation of mGlu2 receptor in CHO cell membranes preincubated for 30 mins in presence of 4 uM glutamate followed by [35S]GTPgammaS addition and measured after 30 mins by scintillation counting analysis; design: species or system Cricetulus griseus
Procedure, shortened: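 No absolute EC50 was given where the concentration–response curve reached no clear upper plateau.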

[2] = test system: CHO; assay: Positive allosteric modulation of mGlu2 receptor in CHO cell membranes preincubated for 30 mins in presence of 4 uM glutamate followed by [35S]GTPgammaS addition and measured after 30 mins by scintillation counting analysis relative to control; settings: Cricetulus griseus
Procedure, shortened: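 EMAX is the % response, given as the median of at least two experiments with standard deviation.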

[3] = test system: CHO; assay: Positive allosteric modulation of mGlu2 receptor in CHO cell membranes at 1 uM preincubated for 30 mins in presence of 4 uM glutamate followed by [35S]GTPgammaS addition and measured after 30 mins by scintillation counting analysis; settings: Cricetulus griseus
[4] = Stability in human liver microsomes assessed as percentage of compound metabolized at 5 uM after 15 mins; type: ADME, Microsome; settings: for metabolised at 0.25 h, 5 µM: liver microsomes, read-out: Drug metabolism
[5] = Stability in rat liver microsomes assessed as percentage of compound metabolized at 5 uM after 15 mins; type: ADME, Microsome; settings: for metabolised at 0.25 h, 5 µM: liver microsomes, read-out: Drug metabolism
[6] = Brain to plasma permeability coefficient, Kp in Sprague-Dawley rat at 30 mg/kg, po after 2 hrs; type: ADME, organism-based
Procedure, shortened: (§1)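 Single oral dose to male Sprague–Dawley rats (n = 1), given as a suspension in 20% HP-β-CD at pH 7, at 10 or 30 mg/kg. Plasma (ng/mL) and brain (ng/g) levels were taken at 2 and 4 h. Kp is the brain/plasma partition coefficient at 2 h.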

[7] = Drug level in Sprague-Dawley rat plasma at 30 mg/kg, po after 2 hrs; type: ADME, organism-based; procedure, shortened: as §1
[8] = Drug level in Sprague-Dawley rat plasma at 30 mg/kg, po after 4 hrs; type: ADME, organism-based; procedure, shortened: as §1
[9] = Drug concentration in Sprague-Dawley rat brain at 30 mg/kg, po after 2 hrs; type: ADME, organism-based; settings: read-out: Drug uptake; procedure, shortened: as §1
[10] = Drug concentration in Sprague-Dawley rat brain at 30 mg/kg, po after 4 hrs; type: ADME, organism-based; settings: read-out: Drug uptake; procedure, shortened: as §1
[11] = test system: MDR1; assay: Efflux ratio of permeability in pig LLC-PK1 cells transfected with MDR1; type: ADME, cell-based, Sus scrofa
[12] = test system: MDR1; assay: Permeability in pig LLC-PK1 cells transfected with MDR1 gene; type: ADME, cell-based, Sus scrofa; settings: read-out: permeability
[13] = Brain to plasma permeability coefficient, Kp in Sprague-Dawley rat at 10 mg/kg, po after 2 hrs; type: ADME, organism-based; procedure, shortened: as §1
[14] = Drug level in Sprague-Dawley rat plasma at 10 mg/kg, po after 2 hrs; type: ADME, organism-based; procedure, shortened: as §1
[15] = Drug level in Sprague-Dawley rat plasma at 10 mg/kg, po after 4 hrs; type: ADME, organism-based; procedure, shortened: as §1
[16] = Drug concentration in Sprague-Dawley rat brain at 10 mg/kg, po after 2 hrs; type: ADME, organism-based; settings: read-out: Drug uptake; procedure, shortened: as §1
[17] = Drug concentration in Sprague-Dawley rat brain at 10 mg/kg, po after 4 hrs; type: ADME, organism-based; settings: for concentration at 4 h: Sprague-Dawley, brain, read-out: Drug uptake; procedure, shortened: as §1
[18] = biological target: Adenosine receptor A2b (Homo sapiens) (UniProt P29275); assay: Displacement of radioligand from human adenosine A2B receptor
Chain of Adenosine receptor A2b (Homo sapiens) (P29275 whole entry, looked up): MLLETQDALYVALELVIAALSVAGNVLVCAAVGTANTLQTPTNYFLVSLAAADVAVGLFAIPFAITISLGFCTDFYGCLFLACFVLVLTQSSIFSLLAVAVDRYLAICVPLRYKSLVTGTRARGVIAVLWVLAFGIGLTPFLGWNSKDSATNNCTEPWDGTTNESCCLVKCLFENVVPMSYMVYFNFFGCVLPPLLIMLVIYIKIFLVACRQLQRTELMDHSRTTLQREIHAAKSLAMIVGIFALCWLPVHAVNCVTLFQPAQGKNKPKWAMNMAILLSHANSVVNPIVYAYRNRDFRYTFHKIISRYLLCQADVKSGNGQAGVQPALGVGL

[19] = microsomes, 0.25 h, 5 µM, BLD = below limit of detection

SMILES	EC50 [1]	Emax [2]	Activity [3]	metabolised at 0.25 h, 5 µM [4]	metabolised at 0.25 h, 5 µM [5]	also measured
CC(C)(C)OC(=O)N1CCC2(CC1)C(=O)Nc1ccc(Br)cc12	10000 nM	120%				
FC(F)(F)c1cccc(C2CCN(c3ccc(Cl)nn3)CC2)c1	2290 nM	128%				
CCOc1ccc(N2CCC3(CC2)C(=O)Nc2ccc(Br)cc23)nn1	> 10000 nM	52%	5%	7%	31%	
CCNc1cc(N2CC(n3c(=O)[nH]c4ccccc43)C2)nnc1Cl	280 nM	291%		0%	23%	Kp at 2 h [6]: 0.03; concentration at 2 h [7]: 1480 ng/mL; concentration at 4 h [8]: 842 ng/mL; concentration at 2 h [9]: 48 ng/g; concentration at 4 h [10]: 31 ng/g
O=C1Nc2ccc(Br)cc2C12CCN(c1cccnn1)CC2		141%	7%			
CCOc1cc(N2CC(n3c(=O)[nH]c4cc(C(F)(F)F)ccc43)C2)ncc1Cl	80 nM	218%		4%	12%	Kp at 2 h [6]: 0.14; concentration at 2 h [7]: 2660 ng/mL; concentration at 4 h [8]: 5090 ng/mL; concentration at 2 h [9]: 371 ng/g; concentration at 4 h [10]: 996 ng/g; efflux ratio [11]: 1.24; Papp [12]: 9 ×10⁻⁶ cm/s
O=C1Nc2cccc(Br)c2C12CCN(c1ccc(Cl)nn1)CC2		108%	31%			
CCOc1cc(N2CCC3(CC2)C(=O)Nc2ccc(Br)cc23)nnc1Cl	210 nM	380%	203%	11%	58%	Kp at 2 h [13]: 0.37; concentration at 2 h [14]: 49 ng/mL; concentration at 4 h [15]: 17 ng/mL; concentration at 2 h [16]: 18 ng/g; Drug uptake ([17]; in vivo, 4 h, BLD = below limit of detection): Bld
CCNc1cc(N2CC(n3c(=O)[nH]c4ccc(Br)cc43)C2)nnc1Cl	230 nM	241%		9%	26%	Kp at 2 h [13]: 0.07; concentration at 2 h [14]: 254 ng/mL; concentration at 4 h [15]: 416 ng/mL; concentration at 2 h [16]: 18 ng/g; concentration at 4 h [17]: 18 ng/g
CCNc1cc(N2CCC3(CC2)C(=O)Nc2ccc(Br)cc23)nnc1Cl	240 nM	394%	263%	8%	65%	
CCOc1cc(N2CC(n3c(=O)[nH]c4ccccc43)C2)ncc1Cl	270 nM	259%		15%	46%	Kp at 2 h [6]: 0.36; concentration at 2 h [7]: 5770 ng/mL; concentration at 4 h [8]: 5780 ng/mL; concentration at 2 h [9]: 2050 ng/g; concentration at 4 h [10]: 2370 ng/g; efflux ratio [11]: 1.18; Papp [12]: 13 ×10⁻⁶ cm/s
O=C1Nc2ccc(Cl)cc2C12CCN(c1ccc(Cl)nn1)CC2	1000 nM	187%	80%	8%	76%	
O=C1Nc2ccccc2C12CCN(c1ccc(Cl)nn1)CC2		217%	24%	45%	95%	
CCOc1nc(N2CC(n3c(=O)[nH]c4cc(C(F)(F)F)ccc43)C2)ncc1Cl	150 nM	220%				Drug metabolism [4, 19]: Bld; Drug metabolism [5, 19]: Bld
O=C1Nc2c(Br)cccc2C12CCN(c1ccc(Cl)nn1)CC2	3090 nM	65%	9%			
O=C1Nc2ccc(F)cc2C12CCN(c1ccc(Cl)nn1)CC2		184%	31%	11%	57%	
Cc1ccc(N2CCC3(CC2)C(=O)Nc2ccc(Br)cc23)nn1		228%	36%	17%	69%	
O=C1Nc2cc(Br)ccc2C12CCN(c1ccc(Cl)nn1)CC2		183%	76%			
O=C1Nc2ccc(C3CC3)cc2C12CCN(c1ccc(Cl)nn1)CC2	630 nM	169%	105%	45%	100%	
O=C1Nc2ccc(Br)cc2C12CCN(c1ccc(Cl)nn1)CC2	1020 nM	232%	100%	8%	25%	
CCNc1cc(N2CC(n3c(=O)[nH]c4ccccc43)C2)ncc1Cl	120 nM	381%		27%	88%	
CCOc1cc(N2CCC3(CC2)C(=O)Nc2ccc(Br)cc23)nnc1C(F)(F)F	130 nM	216%	160%	9%	43%	Kp at 2 h [13]: 1.4; concentration at 2 h [14]: 260 ng/mL; concentration at 4 h [15]: 220 ng/mL; concentration at 2 h [16]: 310 ng/g; concentration at 4 h [17]: 290 ng/g; IC50 [18]: 790 nM
O=C1Nc2ccc(Br)cc2C12CCN(c1ccc(C(F)(F)F)nn1)CC2	400 nM	53%	46%	4%	20%	
